From PubChem BioAssay
LEDGF integ inh: blocks HIV-1 LEDGF/p75-dependent DNA integration; TR-FRET IN-LEDGF/p75 DNA integration, Eu/Cy5; inhibition, % at 3.7 µM; hit rate 0.64% among 370,000;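 active means inhibition above the screen-wide mean plus 3 SD, cut at about 13% in these data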;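 further: signal is the Cy5 over europium emission ratio at 671 and 618 nm; 0% = plate median of compound wells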
TDP2 inh: blocks human TDP2 phosphodiesterase activity; recombinant TDP2, T5PNP hydrolysis, p-nitrophenol absorbance 415 nm; hit rate 0.34% among 370,000; inhibition, % at 12.8 µM; AID 720702;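 active means inhibition above the mean of all tested compounds plus 3 SD, set per campaign, cut at about 25% in these data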;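 further: 0% = DMSO with enzyme and 100% = buffer with substrate but no TDP2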
Target sequence (O95551 whole entry, looked up): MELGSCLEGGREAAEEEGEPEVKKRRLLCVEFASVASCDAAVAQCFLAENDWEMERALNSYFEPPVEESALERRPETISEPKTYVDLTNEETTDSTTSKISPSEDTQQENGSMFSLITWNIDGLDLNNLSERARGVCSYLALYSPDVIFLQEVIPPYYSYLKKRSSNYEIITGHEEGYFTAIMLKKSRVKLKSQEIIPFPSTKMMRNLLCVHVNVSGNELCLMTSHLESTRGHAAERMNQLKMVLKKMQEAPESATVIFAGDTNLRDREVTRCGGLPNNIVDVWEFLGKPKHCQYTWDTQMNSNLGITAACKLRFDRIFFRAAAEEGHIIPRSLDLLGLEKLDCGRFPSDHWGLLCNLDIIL
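Test system: Human TDP2 enzyme | Reagent: 5 mM T5PNP | Compound dosing: 12.8 µM single point, 1% DMSO | Incubation: Enzyme reaction with compound for 2 h at 37 °C | Technique: p-Nitrophenol epi absorbance | Read-out: % inhibition relative to enzyme-containing and enzyme-free wells | Benchmarks: High control without enzyme, low control DMSO plus TDP2 | Replicates: Singlicate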
MBD2 DNA inh: MBD2-methylated oligo binding inhibition | Q9UBB5 | TR-FRET, MBD2 binding to methylated oligonucleotide | AID 686964 | hit rate 0.31% among 370,000 | inhibition, % at 4.4 µM; in the data active means inhibition above about 13%
UHRF1 binding: UHRF1 methyl-DNA binding inhibition. Q96T88. UHRF1 binding to methylated oligo, TR-FRET. inhibition, % at 4.4 µM. hit rate 0.75% among 370,000. AID 687016; in the data active means inhibition above about 21%;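 further: UHRF1 SRA domain binding a hemimethylated CpG hairpin DNA probe; 0% = median of test compound wells and 100% = reference inhibitor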
IN multimer up: counter-screen for LEDGF/p75 integration inhibitors: HIV-1 integrase multimerization activators; shares compounds with LEDGF integ inh; TR-FRET HIV-1 integrase multimerization, biochemical; activation, % at 7.7 µM; hit rate 17% among 2,000; AID 1053131; in the data active means activation above about 8.9%
TR-FRET interf: counter-screen for LEDGF/p75 integration inhibitors: TR-FRET optical interference; shares compounds with LEDGF integ inh; 2,000 tested, under 10 active; inhibition, % at 7.7 µM; AID 1053135; TR-FRET optical interference counterscreen, HIV-1 IN multimerization;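 active means inhibition above the mean over all tested compounds plus 3 SD, which no compound reached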;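 further: 0% = integrase with antibodies and DMSO and 100% = antibodies without integrase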
LEDGF integ conf: confirmation of HIV-1 LEDGF/p75-dependent integration inhibitors. AID 1053136. inhibition, % at 3.7 µM. TR-FRET LEDGF/p75-dependent HIV-1 integration, biochemical. hit rate 36% among 2,000. shares compounds with LEDGF integ inh; in the data active means inhibition above about 14%
An asterisk follows results filed as active; · = no result shown. Compounds with a hit are over-represented: about 1.6% of the library has one in this group of screens.

SMILES	LEDGF integ inh	TDP2 inh	MBD2 DNA inh	UHRF1 binding	IN multimer up	TR-FRET interf	LEDGF integ conf
Cc1cccc(NC(=O)COC(=O)CNC(=O)C2CCCCC2)c1	0	-4	0	-5	·	·	·
COc1cc2c3nnc(-c4ccc(F)cc4)c-3cn(Cc3ccccc3)c2cc1OC	31*	0	-4	4	-1	5	-5
CN(C)c1ccc(N=C/C=C2\N(C)c3ccccc3C2(C)C)cc1	15*	3	-19	-9	6	-31	-10
COc1ccc(C(=O)N/N=C(\c2ccccc2)c2ccccn2)cc1	0	0	-7	0	·	·	·
CCOC1=CC2=C(C(=O)C(Cl)=CC2=O)[C@@H]2CN(S(=O)(=O)c3ccc(C)cc3)[C@@H](c3ccccc3)[C@H]12	19*	8	1	-3	7	-33	26*
CCCc1cc(=O)[nH]c(SCC(=O)NC)n1	-3	5	-1	0	·	·	·
O=C(COC(=O)c1cc2ccccc2cc1O)Nc1ccccc1F	1	-1	8	4	·	·	·
CC(=O)c1cccc(NC(=O)C(=O)c2cn(CC(=O)N3CCCCC3)c3ccccc23)c1	0	10	2	0	·	·	·
Cc1ccc(N2C(=O)N(CC(=O)Nc3cc(Cl)ccc3C)C(=O)C2C)cc1 (stereo not given)	-4	0	5	6	·	·	·
Cc1nc(NC(=O)COC(=O)/C=C/c2ccco2)c(Cl)cc1Cl	33*	-9	-2	19	2	-7	0
COc1ccccc1NC(=O)C1=C(C)NC(=O)NC1c1cccc(OC)c1OC (stereo not given)	2	7	-5	-1	·	·	·
CC(C)CC(NC(N)=O)C(=O)OCC(=O)Nc1ccc(SC(F)F)cc1 (stereo not given)	-3	13	2	9	·	·	·
Nc1c(N(C(=O)Nc2ccc(Cl)c(Cl)c2)C2CCCC2)c(=O)[nH]c(=O)n1Cc1ccccc1	14*	0	3	-1	1	-3	1
Cc1cc(-c2cc(C)c(N)cc2C)c(C)cc1N	14*	8	1	1	2	-10	1
Cc1ccc(N2C(=O)N(CC(=O)Nc3cccc(C)c3C)C(=O)C2C)cc1 (stereo not given)	15*	1	-3	-1	0	-1	-6
O=C(COC(=O)c1ccc2[nH]c3c(c2c1)CCCC3)NC1CCS(=O)(=O)C1 (stereo not given)	-3	0	5	4	·	·	·
O=C(N/C=C/c1ccco1)NCc1ccccc1	28*	5	7	23*	14*	-73	44*
O=C(Nc1scc(-c2ccccc2)c1C(=O)O)c1ccc(F)cc1	14*	-3	2	5	0	3	5
COc1ccccc1C(=O)NCc1ccccc1	2	-2	-4	3	·	·	·
OC[C@H]1O[C@@H](c2nc(-c3ccc(CN4CCOCC4)cc3)no2)[C@H](O)[C@@H](O)[C@H]1O	16*	0	0	0	-1	4	-1
CC1=NN(c2ccccc2)C(=O)C1C(=O)c1ccccc1 (stereo not given)	-3	9	-1	-8	·	·	·
CCOC(=O)C(CC(=O)Nc1nc(C(C)=O)c(C)s1)C(C)c1ccccc1 (stereo not given)	18*	0	3	1	1	-4	-5
COC(=O)c1ccccc1NCc1cc(=O)oc2cc(O)c(O)cc12	21*	1	4	3	2	-6	34*
Cc1ccc(Oc2ncccc2C(=O)NCC(=O)O)cc1	17*	-3	-6	0	0	0	0
CC(C)(C)C(=O)Nc1ccc(/C=C/C(=O)c2ccco2)cc1	34*	16	-4	-4	0	-1	-3
SMILES	LEDGF integ inh	TDP2 inh	MBD2 DNA inh	UHRF1 binding	IN multimer up	TR-FRET interf	LEDGF integ conf
COc1ccc(CNC(=O)c2cccc3c2C(=O)N(Cc2cccnc2)C3)cc1	1	-2	0	0	·	·	·
COc1cc(-c2cccs2)cc(=O)c2c(C)oc(C)c12	17*	-3	5	3	1	-4	6
Cc1cccc(C(=O)N=c2c(C#N)cc3c(=O)n4cccc(C)c4nc3n2Cc2ccco2)c1	17*	-10	-10	0	2	-11	35*
CC(C)(C)OC(=O)N1CCC(c2cc(=O)n3[nH]cc(C(=O)Nc4ccc(F)c(Cl)c4)c3n2)CC1	9	-17	2	6	·	·	·
NS(=O)(=O)c1ccc(NC(=S)NC(=O)/C=C/c2ccco2)cc1	33*	-7	-5	18	13*	-45	38*
Cc1cc(C(=O)COC(=O)c2ccc(F)cc2)c(C)n1C	-3	-3	2	-2	·	·	·
O=S(=O)(c1ccc(NC(=S)N/N=C/c2ccc(O)c(O)c2)cc1)N1CCOCC1	18*	-4	0	12	1	-6	14*
CCN1CCN(Cc2c(O)ccc3c2O/C(=C\c2ccccc2)C3=O)CC1	1	-10	-4	-19	·	·	·
O=C1C(=Cc2ccco2)CCCC1=Cc1ccco1	61*	-2	15*	52*	1	-2	58*
C/C(=N\NC(=O)c1cc(O)ccc1O)c1cccc(NC(=O)c2ccc(Cl)cc2)c1	41*	14	-1	14	19*	-97	16*
CC(C)CN(C(=O)CC(C)c1ccccc1)c1c(N)n(Cc2ccccc2)c(=O)[nH]c1=O (stereo not given)	-5	-6	2	2	·	·	·
Cc1ccc(N=C2NC(=O)/C(=C/C=C/c3ccco3)S2)cc1	22*	5	1	5	17*	-62	58*
O=C(CSc1ccccc1C(=O)O)NC1CCCCCCC1	-1	-12	4	0	·	·	·
Cc1ccccc1N=Cc1cc2c(cc1O)OC(N)=C(C#N)C2c1ccccc1 (stereo not given)	19*	7	2	-3	2	-10	35*
COc1ccc(-c2nc3cc(C)c(Br)c(C)n3c2Cc2ccsc2)cc1OC	0	10	2	1	·	·	·
Cc1ccc(/C=C2\SC(=S)N(c3cccnc3)C2=O)o1	-2	-2	0	6	·	·	·
Cc1cc(O)c(N=Cc2cc3c(cc2[N+](=O)[O-])OCO3)cc1C	19*	0	-2	0	6	-30	6
C[C@@H]1O[C@@H](O[C@@H]2[C@@H](O)[C@H](OCCc3ccc(O)c(O)c3)O[C@H](CO)[C@H]2OC(=O)/C=C/c2ccc(O)c(O)c2)[C@H](O)[C@H](O)[C@H]1O	87*	2	5	9	37*	-184	88*
C=C1CCC[C@]2(C)C[C@H]3OC(=O)C(CNCCN(C)C)[C@H]3CC12 (stereo not given in full)	2	-10	-3	0	·	·	·
O=C(NCc1ccccn1)Nc1ccc(Cl)c(Cl)c1	0	0	4	-1	·	·	·
CCSc1nc(-c2ccco2)ccc1C#N	16*	-14	-1	8	-2	10	13
O=C(Cn1cnc2cc([N+](=O)[O-])ccc2c1=O)NC1CCS(=O)(=O)C1 (stereo not given)	20*	9	3	1	1	-3	0
O=[N+]([O-])c1cc2ccccc2c(O)c1O	18*	9	-16	-5	4	-20	30*
